Screening results: PubChem BioAssay, several laboratories
Sampled rows, rich in hits. Any-hit rate of the full collection: about 2.4%.
Rpn11 block: Rpn11 (PSMD14) deubiquitinase inhibitors, primary screen, biochemical, fluorescence polarization, uHTS | 26S proteasome non-ATPase regulatory subunit 14 (Homo sapiens), O00487 | human 26S proteasome, Ub4-pepOG fluorescence polarization; 20S core pre-blocked with epoxomicin | inhibition, % at 20 µM | actives 0.59% (n = 360,000);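 active means inhibition at 20 µM, scaled to each plate's controls, above about 33%, limit read from the data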
Neddylation inh: inhibitors of cullin neddylation, primary screen, biochemical, TR-FRET, uHTS, NAE and Ubc12 | NEDD8-conjugating enzyme Ubc12 (Homo sapiens) + NEDD8-activating enzyme E1 regulatory … | actives 0.58% (n = 360,000) | AID 651699, 2012 | inhibition, % at 25 µM; in the data active means inhibition above about 36%
Target sequence (P61081 whole entry, looked up): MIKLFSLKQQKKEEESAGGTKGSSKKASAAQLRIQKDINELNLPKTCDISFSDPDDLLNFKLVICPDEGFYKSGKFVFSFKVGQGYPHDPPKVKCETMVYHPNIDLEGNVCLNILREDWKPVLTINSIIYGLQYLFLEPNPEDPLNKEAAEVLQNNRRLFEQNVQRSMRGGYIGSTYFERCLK
Target sequence (Q13564 whole entry, looked up): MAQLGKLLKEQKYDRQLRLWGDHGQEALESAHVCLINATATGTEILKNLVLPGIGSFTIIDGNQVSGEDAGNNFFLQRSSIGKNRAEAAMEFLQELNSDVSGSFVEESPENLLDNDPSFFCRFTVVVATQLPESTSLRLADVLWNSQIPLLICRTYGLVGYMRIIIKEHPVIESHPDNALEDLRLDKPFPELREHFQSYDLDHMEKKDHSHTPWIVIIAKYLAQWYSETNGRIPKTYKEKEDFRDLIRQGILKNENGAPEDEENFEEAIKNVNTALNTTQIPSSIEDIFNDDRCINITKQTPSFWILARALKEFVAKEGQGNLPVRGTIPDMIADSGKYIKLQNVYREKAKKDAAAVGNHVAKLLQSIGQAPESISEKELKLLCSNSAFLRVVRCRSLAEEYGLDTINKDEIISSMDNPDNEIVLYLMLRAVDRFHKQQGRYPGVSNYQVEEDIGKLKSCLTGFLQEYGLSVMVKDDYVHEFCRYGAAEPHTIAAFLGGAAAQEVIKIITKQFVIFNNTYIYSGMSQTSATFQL
HNF4A DNA FP: change in binding of human HNF4A to DNA, primary screen, biochemical, fluorescence polarization, FITC-DNA; Hepatocyte nuclear factor 4-alpha (Homo sapiens), P41235; 1 h; activity change, % at 10 µM; actives 0.3% (n = 360,000); in the data active means activity change above about 30%, passing the limit was not always enough
CSN inh: inhibitors of CSN-mediated cullin deneddylation, primary screen, biochemical, fluorescence polarization, uHTS; COP9 signalosome complex subunit 5 (Homo sapiens), Q92905; inhibition, % at 12.5 µM; actives 0.38% (n = 360,000); Purified CSN, SCF-Nedd8-OG deneddylation;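 active means pattern-corrected inhibition above about 35%, with an unprinted fluorescence ratio check between 0.5 and 1.5, limit read from the data, passing the limit was not always enough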;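 further: 0% = enzyme with substrate and 100% = substrate without enzyme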
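Assay system: Purified human Csn5 enzyme expressed in HEK293T cells | Amount: Enzyme 0.24 nM | Measured by: Fluorescence polarization readout | Medium: Tris/NaCl/DTT buffer, pH 7.5 | Compound dosing: One concentration, 12.5 µM, 0.25% DMSO | Times: 90 min incubation of compound, enzyme and substrate at room temperature | Control set: no-enzyme wells high, enzyme-with-substrate wells low | Read-out: % inhibition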
Rin1-Abl PPI inh: inhibitors of Rin1-Abl protein binding, primary screen, biochemical, TR-FRET; actives 0.4% (n = 360,000); AID 588664, 2011; Tyrosine-protein kinase ABL1 (Homo sapiens) + Ras and Rab interactor 1 (Homo sapiens), …; inhibition, % at 7.35 µM; in the data active means inhibition above about 5%, passing the limit was not always enough
TPT1 inhibitor: Candida albicans TPT1 enzyme inhibitors, primary screen, biochemical, fluorescence polarization; AID 1962, 2009; tRNA 2'-phosphotransferase TPT1 (Candida albicans SC5314); actives 0.81% (n = 300,000); recombinant caTPT1, FP RNA substrate dephosphorylation; inhibition, % at 5 µM;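 active means inhibition above the mean of all tested compounds plus 3 SD, set per screening campaign, cut at about 24% in these data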;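 further: plate controls were DMSO alone for no effect and ferristatin control at 100 nM for full effect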
TPT1 inh confirm: Candida albicans TPT1 inhibitors, confirmation, biochemical, fluorescence polarization, triplicate; shares compounds with TPT1 inhibitor; inhibition, % at 5 µM; recombinant caTPT1, RNase T1 coupled; actives 74% (n = 2,400);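 active means inhibition above the primary screen limit, the mean inhibition of all tested compounds plus 3 SD, cut at about 25% in these data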
RNase T1 inh: RNase T1 inhibitors, counter-screen for TPT1 inhibitor project, biochemical, fluorescence polarization | actives 83% (n = 2,400) | RNase T1 cleavage, 1536-well | inhibition, % at 5 µM | shares compounds with TPT1 inhibitor;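 active means inhibition above the solvent-only control well mean plus 3 SD, limit set per screening run, cut at about 23% in these data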;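 further: plate controls were DMSO wells with enzyme for no effect and wells without RNase T1 for full effect; inhibitors block cleavage so intact labeled substrate keeps polarization high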
Rpn11 inh conf: Rpn11 (PSMD14) deubiquitinase inhibitors, confirmation, biochemical, fluorescence polarization, single concentration | shares compounds with Rpn11 block | purified human 26S proteasome, Ub4-pepOG fluorescence polarization; proteasome pretreated with epoxomicin | inhibition, % at 20 µM | actives 29% (n = 1,900) | AID 602318, 2012
MMP-2 counter: MMP-2 enzyme inhibition, confirmation, counter-screen for RPN11 inhibitor project, biochemical, fluorescence, single concentration. shares compounds with Rpn11 block. recombinant MMP-2, FRET peptide cleavage fluorescence. inhibition, % at 20 µM. actives 4% (n = 1,900). AID 602330, 2012;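 further: human MMP-2 activated beforehand with APMA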
Thrombin FP: bovine thrombin protease inhibition, confirmation, counter-screen for Rpn11 inhibitor project, biochemical, fluorescence polarization, single concentration. bovine thrombin cleavage of Ub4-pepOG. actives 13% (n = 1,900). shares compounds with Rpn11 block. inhibition, % at 20 µM;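 active means mean inhibition at least 40% at 20 µM, or signal 3 deviations below plate average, so some actives read negative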;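 further: plate controls were thrombin with DMSO for no effect and buffer wells lacking thrombin for full effect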
Starred values were filed as active, the others as inactive; i = inactive; nt = no result shown. Unless noted, no stated cut-off is given here; in the data, active means inhibition above about 40%; inactive means the rest.

SMILES | Rpn11 block | Neddylation inh | HNF4A DNA FP | CSN inh | Rin1-Abl PPI inh | TPT1 inhibitor | TPT1 inh confirm | RNase T1 inh | Rpn11 inh conf | MMP-2 counter | Thrombin FP
CCOC(=O)[C@]12CCC=C1N(Cc1ccc3c(c1)OCO3)C(=O)[C@H](CC(=O)N1CCOCC1)C2 | nt | -2.4 | 1.5 | 6.5 | nt | nt | nt | nt | nt | nt | nt
COc1ccc(C)cc1Nc1nc(-c2c[nH]c3ccccc23)cs1 | 41.7* | -7.8 | 19.9 | 16.1 | -0.5 | 31.4* | 26.3* | 35.8* | 7.7 | 27.9 | 0.5
COC(=O)c1c(-c2cccnc2)csc1NC(=O)c1cc(C)on1 | 76.3* | 14.9 | 24.4 | 15.0 | -3.6 | 44.0* | 50.4* | 65.6* | 52.7* | -17.8 | 32.5
CC(/C=C/C=C/c1ccccc1)=N/NC(=O)CNc1ccccc1C | -4.4 | -1.6 | 2.8 | 4.1 | -1.6 | -0.8 | nt | nt | nt | nt | nt
Cc1ccc(OCC(=O)Nc2sc3c(c2C#N)CC(C)(C)NC3(C)C)cc1 | 2.7 | -1.4 | 3.2 | 4.8 | -3.4 | 7.4 | nt | nt | nt | nt | nt
Cc1ccc(NS(=O)(=O)c2ccc3[nH]c(=O)[nH]c3c2)cc1 | -2.8 | 3.2 | 4.0 | 1.6 | -4.4 | -3.0 | nt | nt | nt | nt | nt
O=C(CCc1ccccc1)N1CCN(c2ccc(F)cc2)CC1 | -6.2 | 0.2 | 2.9 | -1.2 | -1.3 | -1.4 | nt | nt | nt | nt | nt
COc1cc2ccccc2cc1C(=O)Nc1sc2c(c1C(N)=O)CCN(C(C)C)C2 | 45.1* | 50.2* | 38.0 | 33.2 | -2.9 | 82.0* | 53.6* | 61.7* | 69.2* | -53.1 | 45.5*
Cc1ccc(S(=O)(=O)CCSc2nc(C)cc(C(F)(F)F)c2C#N)cc1 | nt | -43.7 | 37.0 | 17.0 | -2.3 | 39.8* | 57.7* | 69.4* | nt | nt | nt
CCOc1ccc(N2C(=O)S/C(=C\c3ccc(O)c(OCC)c3)C2=O)cc1 | 46.7* | -12.0 | 14.6 | 2.5 | -1.4 | 46.2* | 58.0* | 59.5* | 8.8 | 26.2 | -1.5
Cc1ccc(NC(=O)CO/N=C/c2ccc(N(C)C)cc2)cc1 | 76.7* | 6.2 | 72.0* | 50.1* | 0.2 | 93.3* | 106.2* | 113.2* | 107.6* | -44.4 | 95.6*
COc1ccc2c(C)cc(SCC(=O)N3CCOCC3)nc2c1 | 40.1* | -10.7 | 19.9 | 20.5 | -0.1 | 72.5* | 61.2* | 72.6* | 40.8* | -69.2 | 24.4
CN1C(=O)CC(c2cn(Cc3ccccc3)c3ccccc23)C1=O (configuration not stated) | 54.1* | 3.2 | 17.9 | 2.4 | 0.8 | 26.3* | 49.6* | 60.8* | 20.5 | -28.0 | 23.2
CCCCn1c(O)c(/C=C2\C=Nc3ccccc32)c(=O)[nH]c1=O | 42.4* | 1.6 | 4.8 | 8.9 | 0.8 | 30.3* | 33.5* | 42.9* | 50.8* | -28.8 | 11.3
